Screens: PubChem BioAssay, several laboratories
Shown are actives, neighbours in structure and some others; about 2.9% of the full set was active somewhere.
HTRA1 inh: HTRA1 (human) protease inhibition | Q92743 | recombinant HTRA1, FP-rhodamine activity-based probe, fluorescence polarization | inhibition, % at 5.96 µM | hit rate 0.5% among 340,000 | AID 504803; in the data active = inhibition above about 36%;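 note: 0% = enzyme with DMSO and 100% = wells lacking enzyme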
TCR CD3 inh: human TCR-CD3 binding inhibition; inhibition, % at 9.4 µM; hit rate 0.37% among 360,000; TAMRA-labeled TCR probe fluorescence, biochemical; in the data active = inhibition above about 19%;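 note: recombinant mutant TCR 2C K166C tagged with TAMRA read by polarization; 0% = receptor in buffer alone and 100% = receptor with positive control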
SIAE inh: blocks human sialic acid acetylesterase; SIAE FP-Rh probe binding, fluorescence polarization; inhibition, % at 9.66 µM; AID 1053197; Q9HAT2; hit rate 0.69% among 370,000;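 active = inhibition above a cutoff: mean of compounds within the control limits plus 3 SD of those, cut at about 17% in these data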;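 note: 0% = plate median of compound wells and 100% = probe without SIAE protein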
mABHD4 FP: ABHD4 (mouse) inhibition, primary FP screen; Q8VD66; purified mABHD4, FP-Rh probe fluorescence polarization; inhibition, % at 8.92 µM; hit rate 0.54% among 370,000;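 active = inhibition exceeding the mean over every tested compound plus 3 SD, cut at about 30% in these data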;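 note: 0% = plate median of compound wells and 100% = S159A mutant with DMSO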
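Assay system: mABHD4 protein; medium: HEPES pH 7.0, NaCl, Pluronic buffer; dosing: 8.92 µM, single dose; schedule: 45 min + 60 min at 25 °C; signal: FP readout, ex 525 nm / em 598 nm; read-out: normalized percent inhibition of probe labeling; repeats: single replicate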
ATG4B inhibitor: inhibitors of human ATG4B cysteine protease | Q9Y4P1 | ATG4B cleavage of LC3-PLA2, NBD-HPC fluorescence, 1 h | inhibition, % at 8.33 µM | hit rate 0.51% among 340,000 | AID 504462; in the data active = inhibition above about 40%
Target sequence (Q9Y4P1 whole entry, looked up): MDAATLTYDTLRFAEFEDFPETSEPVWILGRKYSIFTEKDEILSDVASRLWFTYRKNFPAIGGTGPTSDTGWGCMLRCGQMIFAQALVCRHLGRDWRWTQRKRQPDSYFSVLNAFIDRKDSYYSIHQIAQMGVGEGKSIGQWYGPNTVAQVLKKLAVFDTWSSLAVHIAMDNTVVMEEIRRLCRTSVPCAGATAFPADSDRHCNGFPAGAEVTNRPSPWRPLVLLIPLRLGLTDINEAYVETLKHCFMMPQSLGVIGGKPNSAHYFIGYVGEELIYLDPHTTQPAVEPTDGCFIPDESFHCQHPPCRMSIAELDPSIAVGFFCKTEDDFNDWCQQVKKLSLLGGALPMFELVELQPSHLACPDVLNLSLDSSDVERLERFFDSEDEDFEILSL
PRMT1 inh: inhibitors of human PRMT1; recombinant PRMT1, activity-based probe fluorescence polarization; hit rate 1.3% among 370,000; inhibition, % at 2.79 µM;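 active = inhibition above about 21% made by adding two undisclosed values, limit read from the data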
SIAE inh conf: human SIAE inhibition, confirmation | shares compounds with SIAE inh | inhibition, % at 9.66 µM | hit rate 13% among 2,300 | AID 1117263 | SIAE FP-Rh activity-based probe, fluorescence polarization;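 active = mean inhibition of the replicates above the hit cutoff set in the primary screen, cut at about 17% in these data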;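 note: 0% = SIAE with DMSO and probe and 100% = probe without SIAE; inhibitors lower polarization as more probe stays unbound to SIAE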
The depositor's hits bear a star; nt = no result given.

SMILES	HTRA1 inh	TCR CD3 inh	SIAE inh	mABHD4 FP	ATG4B inhibitor	PRMT1 inh	SIAE inh conf
Nc1ccc(-c2n[nH]c(=O)c3ccccc23)cc1N	-23.0	5.7	19.1*	-2.3	-0.1	3.8	7.3
COc1ccc(Cn2c(NC(=O)c3ccccc3)nc(Cc3ccccc3)c2-c2ccccc2)c(OC)c1	nt	nt	-17.6	3.9	nt	-4.2	nt
Nc1ncnc(Sc2ccccc2)c1[N+](=O)[O-]	-1.4	-1.6	-0.3	2.1	-5.6	11.5	nt
CCN(CC(=O)Nc1ccc(NC(C)=O)cc1)C(=O)c1cccc2ccccc12	-2.3	0.0	17.8*	1.6	1.1	-2.1	5.4
C[C@H](NC(=O)CCCn1nnc2ccccc2c1=O)C(=O)O	0.2	0.2	17.2*	9.1	2.9	-8.2	0.3
CCOc1ccc(OCc2ccc(C(=O)O)o2)cc1	4.4	-2.9	39.4*	3.8	-10.2	3.0	-1.1
CCCn1nnc(NC(=O)/C=C/c2ccco2)n1	1.9	11.7	3.2	-1.2	6.5	1.2	nt
CC(C)Cc1csc(NC(=O)c2ccc(Cl)cc2)c1C(=O)O	-2.8	3.1	3.0	10.2	19.9	-0.9	nt
CSCCC(NC(=O)COc1ccccc1)C(=O)N1CCN(c2ccccc2O)CC1 (configuration not stated)	-1.8	-3.7	17.8*	2.4	-7.7	-3.7	6.6
COc1ccc(NC(=O)CN2C(=O)C(C)Oc3ccc(C)cc32)cc1 (configuration not stated)	0.0	-2.1	20.7*	3.1	-4.5	-0.7	7.1
Brc1ccc(-c2csc(Nc3nc(-c4ccc(Br)cc4)cs3)n2)cc1	-11.8	-7.4	42.2*	7.4	-0.1	2.7	11.2
COc1ccc(N=C2SC(C(=O)O)CC(=O)N2C)cc1 (configuration not stated)	5.5	4.7	25.3*	5.7	-5.7	-1.4	-2.7
Cc1ccc(C)c(NC(=O)c2ccc(CS(=O)(=O)Cc3ccccc3C)o2)c1	nt	nt	3.0	-4.0	nt	-0.5	nt
CC1=C(C(=O)OCc2ccccc2)N2C(=O)[C@@H](NC(=O)COc3ccccc3)[C@H]2SC1	-6.2	-4.5	-1.9	-5.6	-6.4	-2.5	nt
COC(=O)[C@]12C[C@H](CC(=O)N3CCCCC3)C(=O)N(Cc3cccc4ccccc34)C1=C[C@H](C(C)(C)C)O[C@@H]2C	nt	nt	6.8	2.4	nt	0.7	nt
C[C@H](NC(=O)CCn1nnc2ccccc2c1=O)C(=O)O	9.0	10.9	2.8	1.8	-1.2	0.5	nt
COCc1nnc(NC(=O)C23CC4CC(CC(C4)C2)C3)s1	-3.7	-3.5	17.5*	-7.9	2.7	8.8	3.5
CC1=CN2C(=N)/C(=C/c3ccco3)C(=O)N=C2S1	2.8	-6.0	-3.7	3.1	-2.4	2.1	nt
O=C(Nc1nnc([C@@H]2C[C@H](O)[C@@H](CO)O2)s1)c1cccc(Oc2ccccc2)c1	nt	-6.0	4.6	0.6	nt	-0.1	nt
COc1ccc(S(=O)(=O)N2CCN(C(=O)CN3C(=O)NC(C)(c4ccc5ccccc5c4)C3=O)CC2)cc1 (configuration not stated)	-7.5	1.6	17.2*	3.4	-16.7	0.7	1.0
CCOc1ccc(N(C(C)C(=O)N2CCCCCC2)S(C)(=O)=O)cc1 (configuration not stated)	5.0	9.5	18.3*	1.0	2.0	0.4	-2.4
Cn1c(=O)n(Cc2ccccc2)c(=O)c2c1nc1n2CCN1Cc1ccco1	-0.9	3.2	19.3*	-1.4	-2.5	-1.9	3.7
CC(C)Oc1ccc(C(=O)CCN2CCOCC2)cc1	0.5	2.8	0.9	9.1	6.6	9.9	nt
CCOC(=O)[C@]12CCCC=C1N(CCCOC)C(=O)[C@@H]2CC(=O)N1CCCCC1	nt	nt	-2.6	2.0	nt	0.7	nt
CC(C)CCCC(C)CCOC(=O)CN1CCCC1 (configuration not stated)	2.7	5.3	18.2*	1.5	-9.3	-3.0	-1.4
SMILES	HTRA1 inh	TCR CD3 inh	SIAE inh	mABHD4 FP	ATG4B inhibitor	PRMT1 inh	SIAE inh conf
COc1cc(/C=C(/C#N)c2ccc(C)cc2)ccc1Oc1ccc([N+](=O)[O-])cn1	2.6	2.0	34.7*	-11.8	-3.2	-1.7	-2.3
Cc1cccc(C(=O)N[C@@H]2CC[C@@]34CCCN3C(=O)CCC[C@H]4[C@H]2C)c1	nt	nt	2.0	-5.8	nt	6.0	nt
CC(C)[C@H]1/C(=C/C2CC2)N2C(=O)C[C@H](c3ccccc3)N=C2N1C	nt	nt	2.8	1.0	nt	0.2	nt
COc1cccc(-c2cc(CNC(=O)[C@H]3O[C@@H](n4ccc(=O)[nH]c4=O)[C@H](O)[C@@H]3O)no2)c1	nt	6.9	74.7*	5.5	nt	-2.2	68.0*
COC(=O)c1cc(-c2ccc(F)c(Cl)c2)c(=O)n2c1CCC2	nt	nt	-5.3	10.8	nt	-0.9	nt
CN(C)c1ccc(NC(=O)c2sc(SCC(=O)Nc3ccc(Br)cc3)nc2N)cc1	0.5	-2.1	5.7	-7.5	0.8	4.9	nt
COC(=O)Cc1ccc(NC(=S)N2CCCC(CO)C2)cc1 (configuration not stated)	-5.7	-3.2	2.6	-3.5	8.7	2.3	nt
CCN(CC)C(=O)N1c2ccccc2Sc2ccccc21	-1.9	2.2	18.4*	6.8	6.5	-2.6	10.6
CCCCCC(=O)Nc1ccc2oc(-c3cncc(Br)c3)nc2c1	-5.3	3.7	36.4*	-2.3	-3.0	1.4	-4.6
CC(OC(=O)c1cccs1)C(=O)Nc1nc(-c2ccccc2)cs1 (configuration not stated)	-20.9	1.4	-6.4	-14.2	-15.7	-0.3	nt
CCCCN(C(=O)c1cccc(-n2cccc2)c1)c1c(N)n(CCC)c(=O)[nH]c1=O	-6.4	8.5	0.6	3.0	5.7	-2.3	nt
Cc1ccc(C(=O)N/C(=C/c2ccco2)C(=O)N2CCCCCC2)cc1	-4.8	0.8	5.2	14.9	-21.0	10.4	nt
COc1cc(CNc2ccc(N3CCOCC3)cc2)ccc1OCC(=O)NC(C)(C)C	10.3	5.5	19.1*	16.8	-2.6	3.0	4.8
CCOC(=O)CC[C@@]1(C(=O)OCC)C[C@@H](CC(=O)N2CCN(C(=O)c3ccco3)CC2)C(=O)N2CCCC=C21	nt	nt	-0.1	5.7	nt	-5.0	nt
COc1cccc(-c2nc(NCc3cccnc3)c3ccccc3n2)c1O	2.6	-4.3	1.9	25.8	-3.3	2.7	nt
CCN1C[C@@H]2[C@@H]3C(=O)N(C)C(=O)[C@@H]3[C@](Cc3ccccc3)(C1=O)N2C(=O)c1ccc(C(C)(C)C)cc1	-2.3	5.1	21.1*	0.5	-11.9	1.5	0.5
COC(=O)[C@]1(C#N)CC(=O)N(CC(C)C)[C@@H]1c1ccccc1	nt	nt	-0.1	4.0	nt	1.5	nt
COc1ccc(C(=O)N/N=C\c2coc3ccc(Cl)cc3c2=O)cc1	-1.2	7.0	-0.4	3.4	8.7	-0.1	nt
Cc1[nH]nc2c1C(c1ccc(-c3ccc(Cl)cc3)o1)C(C#N)=C(N)O2 (configuration not stated)	0.1	2.6	18.0*	3.6	-5.5	2.7	-3.3
